# Screening data (PubChem)
# Hits are enriched below; roughly 2.6% of the tested compounds scored in any of these assays.
# XiGFP reactiv = activators of inactive X chromosome reactivation, primary screen, imaging, XiGFP fibroblasts, GFP high-content imaging, set 2 | XiGFP mouse fibroblasts, % GFP-positive cells imaging, 3 d; cells co-treated with 5-aza-dC sensitizer; scaled so ellipticine positive control = 100% | activation, % at 7.58 µM | 360,000 compounds, 0.055% hits | AID 743238, 2013;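 active = mean normalized replicate activation at least 10% and every replicate at or above 10%; inconclusive = only one of the two criteria met; inactive = mean below 10% and not all replicates reach 10%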;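 also: 0% = median of on-plate neutral control wells and 100% = ellipticine 6 µM median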
#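 System: XiGFP fibroblasts, SV40-immortalized. Medium: DMEM plus 5-aza-dC sensitizer. Doses: single point. Timing: 3 d treatment, 15 min room-temperature fixation. Control set: ellipticine 6 µM.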
# Wnt bcat act = Wnt/beta-catenin pathway activators, primary screen, cell-based, plate reader, single point | Wnt/beta-catenin reporter cell assay, activator | activation, % at 9.35 µM | 300,000 compounds, 1.2% hits; in the data active = activation above about 30%, passing the limit was not always enough; inconclusive = no clear call, values can overlap the other calls;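 also: 0% = neutral control wells and 100% = positive control wells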
# Vif imaging = HIV Vif self-association inhibitors, primary screen, imaging, HEK293T, single point; AID 602346, 2012; HEK293T cells, Vif self-association by quenched fluorescence, 24 h; inhibition, % at 7.49 µM; 340,000 compounds, 0.35% hits; in the data active = inhibition above about 50%, passing the limit was not always enough; inconclusive = no clear call, values can overlap the other calls; inactive = below about 31%
# MITF TRPM1 HTS = activators of MITF-driven TRPM1 promoter reporter, primary screen, cell-based, SK-MEL-5, luciferase, single point; activation, % at 12.5 µM; 300,000 compounds, 0.75% hits; SK-MEL-5 TRPM1-promoter luciferase, 24 h; % of positive control, neutral wells = 0;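 active = mean activation of at least 80% with every replicate also reaching 80%; inconclusive = mean reaches 80% but some replicate falls short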;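 also: 0% = neutral control wells and 100% = parthenolide positive control wells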
# esBAF inh = Bmi1 luciferase reporter increase in mESCs, primary screen, esBAF inhibitor project, mouse ES cells, Bmi1 luciferase knock-in, single point | 24 h; 100% = twice the neutral-well signal | reporter increase, % at 12.5 µM | 350,000 compounds, 2% hits; in the data active = activation above about 40%; inconclusive = no clear call, values can overlap the other calls;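 also: 0% = median of the plate's neutral control wells and 100% = double that signal; a rise in the Bmi1 reporter signal indicates esBAF inhibition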
# Numbers without * were called inactive; ? = inconclusive; . = not tested or not shown.
SMILES,XiGFP reactiv,Wnt bcat act,Vif imaging,MITF TRPM1 HTS,esBAF inh
O=C(Nc1ccccc1N1CCOCC1)c1ccc(N2CCOCC2)c([N+](=O)[O-])c1,0,-7,0,23,.
COc1ccc2[nH]c(-c3ccccc3)cc2c1,0,46*,-11,106*,?
Cc1ccc(N2CC(C(=O)Nc3ccc4c(c3)OCCO4)CC2=O)cc1 (centres undefined),.,30*,4,-1,-11
COCOCCn1cc(CN2CCS(=O)(=O)N(Cc3ccc(-c4ccc(Cl)cc4)cc3)C(CC(C)C)C2=O)nn1 (centres undefined),0,-5,0,.,5
COCCCNC(=S)NNC(=S)Nc1ccccc1,1,42*,0,.,.
CN1C(=O)C2C=CC1C1C(=O)N(c3ccccc3)C(=O)C21 (centres undefined),.,.,-4,89*,57*
O=C(CCn1cnc2ccccc21)N/N=C/c1ccccc1O,0,10,-13,20,52*
COC(=O)N=Nc1c(O)[nH]c2ccc(Br)cc12,0,53*,-5,-12,-15
COc1ccc(/C=N/N(C)C2=NS(=O)(=O)c3ccccc32)cc1,0,-1,6,5,-5
Cc1cccc(C)c1NC(=O)c1ccc(N2CCCC2=O)cc1,0,-5,-5,11,-4
COc1cccc(NC(=S)N/N=C2\CC3CCC2(C)C3(C)C)c1 (centres undefined),0,4,5,25,54*
O=C(NC(=S)Nc1cccc(Cl)c1N1CCCCC1)c1ccco1,.,0,-7,-11,.
Cc1nc2sc(-c3ccccc3)cc2c(=O)n1-n1cccc1,.,.,13,102*,48*
CCN(CC(=O)Nc1ccc2c(c1)OCCO2)C(=O)c1cc(Cl)nc2ccccc12,0,-2,-5,6,1
Cc1nc(-c2ccccc2)sc1C(=O)/C=C/c1ccc(Cl)cc1,.,.,9,-12,-5
CCCCCc1ccc(-c2ccc(OC)cc2)nc1,0,20,-2,97*,98*
Cn1nnnc1SCC(=O)Nc1nc2c(s1)CCCC2,.,?,26,93*,18
CN1C(=O)c2cc(NC(=O)c3cccc(F)c3)ccc2OC[C@H]2O[C@H](CC(=O)NCc3ccccc3)CC[C@@H]21,0,.,.,.,5
Cc1ccc(NC(=O)Nc2ccc3c(c2)N(C)C(=O)CS3)nc1,.,-3,-3,?,?
COc1ccc2[nH]c(-c3ccc(C)cc3)cc(=O)c2c1,.,.,1,-47,-55
NC(=O)C1CCN(c2nc(-c3ccc(Br)cc3)cs2)CC1,0,15,0,11,.
CC(C)(C)c1ccc(OCc2nc(-c3ccccn3)no2)c(Br)c1,.,51*,-3,52,11
CCOC(=O)c1cc(C)n(-c2c(C)n(C)n(-c3ccccc3)c2=O)c1C,.,.,5,15,.
O=C(Nc1ccc2c(c1)OCO2)C1CC(c2ccccc2Cl)=NO1 (centres undefined),.,.,0,44,64*
COc1ccccc1-c1nc(SCc2ccccn2)n[nH]1,.,3,-3,-3,60*
SMILES,XiGFP reactiv,Wnt bcat act,Vif imaging,MITF TRPM1 HTS,esBAF inh
CN1C(=O)c2cc(NC(=O)Cc3cccs3)ccc2OC[C@H]2O[C@@H](CC(=O)O)CC[C@@H]21,0,.,.,.,.
CCCN1C[C@H](C)[C@H](OC)CN(C)C(=O)c2cc(NC(=O)c3ccccc3)ccc2OC[C@H]1C,1,.,.,.,-4
CCCCC(=O)OCC(=O)c1cc(C)n(-c2c(C)n(C)n(-c3ccccc3)c2=O)c1C,0,-2,50*,-2,.
C[C@H](CO)N1C[C@H](C)[C@@H](CN(C)C(=O)Nc2ccccc2F)Oc2cc(-c3ccc(C(=O)N(C)C)cc3)ccc2S1(=O)=O,0,.,.,.,0
Cn1ccnc1SCC(=O)Nc1ccc(Oc2ccccc2)cc1,.,7,-4,?,50*
COc1ccc(NC(=O)Nc2cccc3c2O[C@H](CN(C)C(=O)Nc2ccc(F)cc2)[C@H](C)CN([C@@H](C)CO)C3=O)cc1,0,.,.,.,-1
O=C(C[n+]1cc(Br)cc2ccccc21)c1ccccc1,0,-1,55*,.,0
O=C(NN=C1CCCC1)c1ccccc1O,0,-1,-6,.,75*
